The values below come from ChEMBL document CHEMBL1932993, “Synthesis and cytotoxicity of O,O'-dialkyl {[2-(substituted phenoxy)acetamido](substituted phenyl)methyl}phosphonates” (Eur J Med Chem, 2012).

Molecules are shown by their SMILES.

One assay deals with KB. Briefly: Cytotoxicity against human KB cells after 72 hrs ny MTT assay. It is filed as functional, cell-based. A digest of the protocol:
(§1)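 Cells grown in RPMI 1640 with 10% fetal calf serum and seeded at 2 × 10^4/mL. They were held 12 h at 37 °C in 5% CO2, then exposed to compound for 3 days at 37 °C. MTT formazan was dissolved and absorbance read at 570 nm. IC50 is the concentration giving 50% growth inhibition versus untreated controls. At least 3 independent experiments.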

Assay [1] can be described thus: Cytotoxicity against human CNE2 cells after 72 hrs ny MTT assay. It is filed as functional, cell-based. Conditions: CNE-2, 72 h. The essentials: as §1

With `COP(=O)(OC)C(NC(=O)COc1ccc(Cl)cc1Cl)c1ccccc1` (centres undefined), the IC50 (with KB; in assay [1]) was > 50 µM each time.
Take `COP(=O)(OC)C(NC(=O)COc1ccc(Cl)cc1Cl)c1ccc(C)cc1` (centres undefined): the IC50 (in the assay on KB; in assay [1]) was > 50 µM each time.
In the case of `COP(=O)(OC)C(NC(=O)COc1ccc(Cl)c(C)c1)c1ccc(C)cc1` (centres undefined), the IC50 (in the assay with KB; in assay [1]) was > 50 µM in each case.
For `COc1ccc(C(NC(=O)COc2cccc(C)c2C)P(=O)(OC)OC)cc1` (centres undefined), the IC50 (with KB; in assay [1]) was > 50 µM throughout.
As to `COc1ccc(C(NC(=O)COc2ccc(Cl)cc2Cl)P(=O)(OC)OC)cc1` (centres undefined), the IC50 (with KB; in assay [1]) was > 50 µM in each case.
For `CCOP(=O)(OCC)C(NC(=O)COc1ccc(Cl)cc1Cl)c1ccc(OC)cc1` (centres undefined), the half-maximal inhibitory concentration (IC50) (in the assay on KB; in assay [1]) was > 50 µM in each case.
For the compound `CCOP(=O)(OCC)C(NC(=O)COc1ccc(Cl)cc1)c1ccc(OC)cc1` (centres undefined), the IC50 (with KB; in assay [1]) was > 50 µM in each case.
With `CCOP(=O)(OCC)C(NC(=O)COc1cccc(C(F)(F)F)c1)c1ccc(OC)cc1` (centres undefined), the IC50 (in the assay with KB; in assay [1]) was > 50 µM in each case.
Consider `CCOP(=O)(OCC)C(NC(=O)COc1ccc([N+](=O)[O-])cc1)c1ccc(OC)cc1` (centres undefined), for which the IC50 (in the assay on KB; in assay [1]) was > 50 µM each time.
Turning to `CCOP(=O)(OCC)C(NC(=O)COc1ccc(Cl)cc1C)c1ccc(OC)cc1` (centres undefined), the IC50 (with KB; in assay [1]) was > 50 µM throughout.
With `CCCOP(=O)(OCCC)C(NC(=O)COc1ccc(Cl)cc1Cl)c1ccccc1` (centres undefined), the 50% inhibitory concentration (IC50) in the assay on KB is 16 µM; in assay [1], 26 µM.
Regarding `CCCOP(=O)(OCCC)C(NC(=O)COc1ccc(Cl)cc1)c1ccccc1` (centres undefined), the values for the IC50 (in the assay with KB; in assay [1]) were 23 µM and 42.9 µM, respectively.
For the compound `CCCOP(=O)(OCCC)C(NC(=O)COc1cccc(C(F)(F)F)c1)c1ccccc1` (centres undefined), the IC50 in the assay with KB is 21.6 µM; in assay [1], 41.8 µM.
The matching figures for `CCCOP(=O)(OCCC)C(NC(=O)COc1ccc(Cl)cc1Cl)c1ccc(OC)cc1` (centres undefined): 17.4 µM and 27.2 µM.
The matching figures for `CCCOP(=O)(OCCC)C(NC(=O)COc1cccc(C(F)(F)F)c1)c1ccc(OC)cc1` (centres undefined): 19.8 µM and 38.5 µM.
As for `CCCCOP(=O)(OCCCC)C(NC(=O)COc1cccc(C)c1C)c1ccccc1` (centres undefined), the half-maximal inhibitory concentration (IC50) with KB came to 18.2 µM; in assay [1] it was 25.1 µM.
`CCCCOP(=O)(OCCCC)C(NC(=O)COc1ccccc1Cl)c1ccccc1` (centres undefined): the 50% inhibitory concentration (IC50) with KB was 15.8 µM; in assay [1] it was 11.4 µM.
Take `CCCCOP(=O)(OCCCC)C(NC(=O)COc1ccc(Cl)cc1Cl)c1ccccc1` (centres undefined): the IC50 in the assay on KB is 17.8 µM; in assay [1], 13.8 µM.
On the same counts, the results for `CCCCOP(=O)(OCCCC)C(NC(=O)COc1ccc(Cl)cc1C)c1ccccc1` (centres undefined) are 12.3 µM and 19.9 µM.
`CCCCOP(=O)(OCCCC)C(NC(=O)COc1ccc(Cl)c(C)c1)c1ccccc1` (centres undefined): the IC50 was 18.1 µM in the assay with KB and 43 µM in assay [1].
For the compound `CCCCOP(=O)(OCCCC)C(NC(=O)COc1cc(Cl)c(Cl)cc1Cl)c1ccccc1` (centres undefined), the IC50 was 15.9 µM in the assay with KB and > 50 µM in assay [1].
On the same counts, the results for `CCCCOP(=O)(OCCCC)C(NC(=O)COc1ccc(OC)cc1)c1ccccc1` (centres undefined) are 25.5 µM and 41.2 µM.
Consider `CCCCOP(=O)(OCCCC)C(NC(=O)COc1ccc(F)cc1Cl)c1ccccc1` (centres undefined), for which the concentration for half-maximal inhibition (IC50) in the assay on KB turned out to be 12.3 µM; in assay [1] it was 13.1 µM.
With `CCCCOP(=O)(OCCCC)C(NC(=O)COc1cccc(C)c1C)c1ccc(OC)cc1` (centres undefined), the IC50 in the assay with KB came out at 7.1 µM; in assay [1], 20.7 µM.
On the same counts, the results for `CCCCOP(=O)(OCCCC)C(NC(=O)COc1ccccc1Cl)c1ccc(OC)cc1` (centres undefined) are 14.5 µM and 13.4 µM.
On the same counts, the results for `CCCCOP(=O)(OCCCC)C(NC(=O)COc1ccc(C(C)(C)C)cc1)c1ccc(OC)cc1` (centres undefined) are 13.3 µM and 31.1 µM.
In the case of `O=c1[nH]cc(F)c(=O)[nH]1` [FLUOROURACIL], the IC50 came out at 9 µM in the assay with KB and 13.5 µM in assay [1].
